The M2OR odorant receptor database
Where a chain is given by its changes, count along the chain named.

test system: T1, O13C8 A19D; settings: stereoisomer not certain
T1 sequence (whole entry): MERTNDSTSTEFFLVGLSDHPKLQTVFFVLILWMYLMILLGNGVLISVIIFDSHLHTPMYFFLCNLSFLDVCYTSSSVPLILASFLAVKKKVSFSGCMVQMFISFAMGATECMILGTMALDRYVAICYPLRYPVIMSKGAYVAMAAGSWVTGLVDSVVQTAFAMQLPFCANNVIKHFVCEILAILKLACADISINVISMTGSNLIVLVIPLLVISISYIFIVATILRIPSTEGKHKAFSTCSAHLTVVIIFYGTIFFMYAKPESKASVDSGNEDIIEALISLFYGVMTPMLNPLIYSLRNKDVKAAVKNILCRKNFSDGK
Outline: (§1)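 Each receptor–molecule pair is labelled responsive or non-responsive (inactive) according to whether the original authors judged the measured signal statistically different from baseline. The data were taken from the main text and supplementary material of published papers and checked for typos and inconsistencies. Assay methods differed by source, with transient luciferase assays in mammalian cell lines being common.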
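Also: active if original authors judged signal statistically different from baseline.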

Odorant receptor agonist call, inactive:
CC1=C(O)C(=O)OC1C (centres undefined)
CCCCCCC=CCCC=O
CCC1OC(C)=C(O)C1=O (centres undefined)
CCC1OC(=O)C(O)=C1C (centres undefined)
CC1=C(O)C(=O)C(C)O1 (centres undefined)
Cc1cnc(C)c(C)n1
CC1=NC(C)C(C)S1 (centres undefined)
CCCC(S)CCOC(C)=O (centres undefined)

test system: T2, O13C9 H17L V19G L23H; settings: stereoisomer not certain
T2 sequence (whole entry): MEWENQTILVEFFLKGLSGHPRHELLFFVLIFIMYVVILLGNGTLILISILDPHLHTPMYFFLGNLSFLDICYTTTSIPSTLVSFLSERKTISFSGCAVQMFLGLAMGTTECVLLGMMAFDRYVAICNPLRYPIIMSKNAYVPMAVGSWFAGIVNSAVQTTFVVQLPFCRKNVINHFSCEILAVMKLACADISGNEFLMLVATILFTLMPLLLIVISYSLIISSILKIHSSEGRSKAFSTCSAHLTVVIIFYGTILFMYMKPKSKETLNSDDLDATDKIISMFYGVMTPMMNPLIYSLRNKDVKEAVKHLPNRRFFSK
Outline: as §1

Odorant receptor agonist call, inactive:
CC1=C(O)C(=O)OC1C (centres undefined)
CCCCCCC=CCCC=O
CCC1OC(C)=C(O)C1=O (centres undefined)
CCC1OC(=O)C(O)=C1C (centres undefined)
CC1=C(O)C(=O)C(C)O1 (centres undefined)
Cc1cnc(C)c(C)n1
CC1=NC(C)C(C)S1 (centres undefined)
CCCC(S)CCOC(C)=O (centres undefined)

test system: T3, O13C9 Q6H; settings: stereoisomer not certain
T3 sequence (whole entry): T2 sequence (whole entry) with Q6H, L17H, G19V, H23L
Outline: as §1

Odorant receptor agonist call, inactive:
CC1=C(O)C(=O)OC1C (centres undefined)
CCCCCCC=CCCC=O
CCC1OC(C)=C(O)C1=O (centres undefined)
CCC1OC(=O)C(O)=C1C (centres undefined)
CC1=C(O)C(=O)C(C)O1 (centres undefined)
Cc1cnc(C)c(C)n1
CC1=NC(C)C(C)S1 (centres undefined)
CCCC(S)CCOC(C)=O (centres undefined)
